Data set [1] concerns Enterovirus A71. Briefly: Antiviral activity against Enterovirus A 71 BrCr infected in human RD cells assessed as reduction in viral RNA level at 20 uM preincubated for 1 hr followed by viral infection and measured 8 hrs post-infection by RT-qPCR analysis relative to control. The format is functional, strain BRCR. Also noted: scale not given: the % may be the effect or the level left. Summed up: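 RD cells grown to confluence; compound at 20 μM in 2% FBS medium added 1 h before or 1, 2, 4 h after EV-A71 BrCr infection (MOI 1). Pirodavir 20 μM as entry-inhibitor reference; infected untreated cells as controls. At 8 h post-infection, intracellular RNA isolated and viral RNA quantified by RT-qPCR.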

The nature of data set [2]: Selectivity index, ratio of CC50 for human RD cells to EC50 for Enterovirus A71 BrCr infected in human RD cells. In kind it is toxicity, cell-based. The note with it: read-out: Ratio CC50/EC50. Put shortly:
(§1)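 RD cells seeded in 96-well plates; next day serial compound dilutions plus virus at low MOI added. Incubation at 37 °C, 5% CO₂ until full CPE in untreated infected controls (3 days). CC50 from uninfected treated cells in the same setup; SI = CC50/EC50.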

Data set [3] concerns Enterovirus A71. Briefly: Antiviral activity against Enterovirus A 71 BrCr infected in human RD cells assessed as reduction in virus-induced cytopathic effect preincubated for 1 day followed by viral infection and measured after 3 days by MTS/PMS method. The format is functional, organism-based. The note with it: strain BRCR. Summed up:
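RD cells seeded in 96-well plates; next day serial compound dilutions plus virus at low MOI added. Incubation at 37 °C, 5% CO₂ until full CPE in untreated infected controls (3 days). Viability read by MTS/PMS; EC50 as 50% inhibition of virus-induced death from dose-response curves. CC50 from uninfected treated cells in the same setup; SI = CC50/EC50.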

Data set [4] has as its system Enterovirus A71. Briefly: Antiviral activity against Enterovirus A 71 BrCr infected in human RD cells assessed as reduction in viral RNA level at 20 uM administered at onset of infection measured 8 hrs post-infection by RT-qPCR analysis relative to control. The format is functional, strain BRCR. On the set-up: scale not given: the % may be the effect or the level left.

In data set [5] the test system is Human immunodeficiency virus 2. Briefly: Antiviral activity against HIV-2 ROD infected in human MT4 cells assessed as reduction in virus-induced cytopathic effect preincubated for 30 mins followed by viral infection and measured after 5 days by MTS assay. The note with it: Human immunodeficiency virus 2, ISOLATE ROD. (Cytopathic effects are the visible damage that an infection or toxin causes in cultured cells.)

The test system of data set [6] is RD. Briefly: Cytotoxicity against human RD cells assessed as induction of cell morphological changes. In kind it is cell-based.
Data set [7] in a line: Selectivity ratio of EC50 for Enterovirus A 71 BrCr infected in human RD cells to EC50 for Enterovirus A 71 genotype B2 11316 infected in human RD cells. The format is functional.
In data set [8] the test system is Enterovirus A71. Briefly: Antiviral activity against Enterovirus A71 genotype C4 TW/1956/05 infected in human RD cells assessed as reduction in virus-induced cytopathic effect preincubated for 1 day followed by viral infection and measured after 3 days by MTS/PMS method. The format is functional, organism-based. The note with it: Enterovirus A, genotype C4 TW/1956/05, RD. Put shortly: as §1

Data set [9] relates to Enterovirus A71. The experiment in a line: Antiviral activity against Enterovirus A71 genotype C2 H08300 461812 infected in human RD cells assessed as reduction in virus-induced cell death preincubated for 1 day followed by viral infection and measured after 3 days by microscopic analysis. In kind it is functional. On the set-up: scale not given: the % may be the effect or the level left. Put shortly: (§2)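 RD cells were seeded in 96-well plates and infected the next day at low MOI, with serial compound dilutions added at the same time. Plates were incubated at 37 °C, 5% CO2 for 3 days, until untreated infected controls died. Cell death was quantified by MTS/PMS and EC50 calculated from dose-response curves. Values come from more than 2 dose-response curves across more than 1 experiment, with microscopic quality control.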

For data set [10], the system named is Enterovirus A71. The experiment in a line: Antiviral activity against Enterovirus A71 genotype C2 H08300 461812 infected in human RD cells assessed as reduction in virus-induced cytopathic effect preincubated for 1 day followed by viral infection and measured after 3 days by MTS/PMS method. The conditions noted are these: Enterovirus A, genotype C2 H08300 461812, RD. The format is functional, organism-based. Summed up: as §1

Data set [11] in a line: Selectivity index, ratio of CC50 for human MT4 cells to EC50 for HIV-1 NL4.3 infected in human MT4 cells.
Data set [12] has as its system Enterovirus A71. Briefly: Antiviral activity against Enterovirus A71 genotype B5 TW/70902/08 infected in human RD cells assessed as reduction in virus-induced cell death preincubated for 1 day followed by viral infection and measured after 3 days by […]. The format is functional. Also noted: scale not given: the % may be the effect or the level left. Put shortly:
as §2

Data set [13] concerns Enterovirus A71. The experiment in a line: Antiviral activity against Enterovirus A71 genotype B2 11316 infected in human RD cells assessed as reduction in virus-induced cytopathic effect preincubated for 1 day followed by viral infection and measured after 3 days by MTS/PMS method. In kind it is functional, organism-based. The conditions noted are these: Enterovirus A, genotype B2 11316, RD. Put shortly:
as §1

In data set [14] the test system is Enterovirus A71. Briefly: Antiviral activity against Enterovirus A 71 BrCr infected in human RD cells assessed as reduction in virus-induced cell death preincubated for 1 day followed by viral infection and measured after 3 days by microscopic analysis. In kind it is functional, strain BRCR. On the set-up: scale not given: the % may be the effect or the level left. Summed up: as §2

Data set [15] deals with Enterovirus A71. The experiment in a line: Antiviral activity against Enterovirus A71 genotype B2 11316 infected in human RD cells assessed as reduction in virus-induced cell death preincubated for 1 day followed by viral infection and measured after 3 days by microscopic analysis. The format is functional. Also noted: scale not given: the % may be the effect or the level left. Summed up: as §2

For data set [16], the system named is Enterovirus A71. Briefly: Antiviral activity against Enterovirus A71 genotype C4 TW/1956/05 infected in human RD cells assessed as reduction in virus-induced cell death preincubated for 1 day followed by viral infection and measured after 3 days by microscopic analysis. The format is functional. Also noted: scale not given: the % may be the effect or the level left. Put shortly: as §2

A short description of data set [17]: Cytotoxicity against human MT4 cells assessed as reduction in cell viability measured after 5 days by MTS/PES assay. The format is cell-based. Put shortly: (§3)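 MT-4 cells (RPMI-1640, 10% FCS, 1% L-glutamine) pre-incubated 30 min at 37 °C with compound, then infected with HIV-1 NL4.3 or HIV-2 ROD according to stock TCID50. After 5 days, CPE scored microscopically and viability read by MTS/PES at A490 to derive EC50; cytotoxicity measured by MTS/PES at 5 days in the same cells. SI = CC50/EC50. Mean ± S.D. of at least 3 experiments.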

The test system of data set [18] is Enterovirus A71. Briefly: Antiviral activity against Enterovirus A71 genotype B5 TW/70902/08 infected in human RD cells assessed as reduction in virus-induced cytopathic effect preincubated for 1 day followed by viral infection and measured after 3 days by MTS/PMS method. In kind it is functional, organism-based. The conditions noted are these: Enterovirus A, genotype B5 TW/70902/08, RD. Summed up:
as §1

Data set [19] can be described thus: Selectivity ratio of EC50 for Enterovirus A 71 BrCr infected in human RD cells to EC50 for Enterovirus A 71 genotype C4 TW/1956/05 infected in human RD cells. The format is functional.
The test system of data set [20] is RD. Briefly: Cytotoxicity against human RD cells assessed as adverse effect on cell. In kind it is cell-based.
The nature of data set [21]: Selectivity index, ratio of CC50 for human MT4 cells to EC50 for HIV1 NL4.3 infected in human MT4 cells. The format is toxicity, cell-based. The note with it: read-out: Ratio CC50/EC50. Put shortly: as §3
Data set [22] concerns Human immunodeficiency virus 1. Briefly: Antiviral activity against HIV1 NL4.3 infected in human MT4 cells assessed as reduction in virus-induced cytopathic effect preincubated for 30 mins followed by viral infection and measured after 5 days by MTS assay. In kind it is functional, organism-based. The conditions noted are these: Human immunodeficiency virus 1, NL4.3, MT4.

As a reminder, the EC50 is the concentration giving half of the maximal effect. By EC90 is commonly meant the concentration at which the effect reaches the 90% level. What is called CC50 is the concentration at which the toxic effect on the cells reaches its halfway point.

As to `CCOC(=O)c1ccc(OCCC2CCN(c3ccc(C)nn3)CC2)cc1` [PIRODAVIR], the Activity in the data set on Enterovirus A71 [1] is 100%. In addition, the selectivity ratio in data set [2] is over 333. Further, in the data set with Enterovirus A71 [3], the EC50 is 300 nM and the concentration for an effect of 90% (EC90) is 600 nM. For the same compound, the Activity in the data set with Enterovirus A71 [4] was 100%.
As for `O=C(CCOCC(COCCC(=O)NC(Cc1c(-c2cccc(C(=O)O)c2)[nH]c2ccccc12)C(=O)O)(COCCC(=O)NC(Cc1c(-c2cccc(C(=O)O)c2)[nH]c2ccccc12)C(=O)O)COCCC(=O)NC(Cc1c(-c2cccc(C(=O)O)c2)[nH]c2ccccc12)C(=O)O)NC(Cc1c(-c2cccc(C(=O)O)c2)[nH]c2ccccc12)C(=O)O` (stereo unspecified), the EC50 was 760 nM in [5]; 2 nM in the data set on Enterovirus A71 [8]; 7.3 nM in the data set on Enterovirus A71 [10]; 52 nM with Enterovirus A71 [13]; 175 to 190 nM with Enterovirus A71 [3]; 18 nM in the data set with Enterovirus A71 [18]. Further, the EC50 in data set [22] stood at 2000 nM. The Activity result in the data set on RD [6] is on record as “Non-Toxic”; with Enterovirus A71 [9] it was 100%; in the data set with Enterovirus A71 [12], 100%; in the data set with Enterovirus A71 [14], 100%; in the data set on Enterovirus A71 [15], 100%; with Enterovirus A71 [16], 100%. Also, in the data set with RD [20], the Activity result is “Non-Toxic”. The “Ratio EC50” value is recorded as 4 in data set [7] and 88 in data set [19]. Further, the selectivity ratio was over 50 in [11], over 336 in data set [2] and over 50 in data set [21]. The 50% cytotoxic concentration (CC50) at 120 h in data set [17] was over 100000 nM. Further, the concentration for an effect of 90% (EC90) in the data set with Enterovirus A71 [3] is 300 nM.
